Measured values as given in ChEMBL document CHEMBL3763086, “Salicylanilide N-monosubstituted carbamates: Synthesis and in vitro antimicrobial activity” (2016).
Converted amounts (≈) assume the structure as drawn.

What was measured:
Format in all cases: functional
Staphylococcus aureus [1] = test: Antibacterial activity against Staphylococcus aureus CCM 4516/08 after 24 hrs by microbroth dilution method; settings: CCM 4516/08, 24 h
Method in brief: (§1)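 Microbroth dilution modified per M07-A07 in Mueller-Hinton broth, pH 7.4 (±0.2). Inoculum in sterile water adjusted to 0.5 McFarland. MIC taken as growth reduction of at least 90% (IC90) versus control, read visually and at 540 nm after 24 and 48 h incubation in the dark.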

Staphylococcus aureus [2] = test: Antibacterial activity against Staphylococcus aureus CCM 4516/08 after 48 hrs by microbroth dilution method; settings: CCM 4516/08, 48 h
Method in brief: (§2)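 Microdilution broth method modified after M07-A07 in Mueller-Hinton broth adjusted to pH 7.4 (±0.2). Inoculum prepared in sterile water to 0.5 McFarland (1.5 × 10^8 CFU/mL). MIC taken as growth reduction versus control (IC95 per table header), read visually and spectrophotometrically at 540 nm after 24 and 48 h incubation in the dark.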

Staphylococcus aureus [3] = test: Antibacterial activity against methicillin-resistant Staphylococcus aureus H 5996/08 after 24 hrs by microbroth dilution method; settings: H 5996/08, 24 h; method in brief: as §2
Staphylococcus aureus [4] = test: Antibacterial activity against methicillin-resistant Staphylococcus aureus H 5996/08 after 48 hrs by microbroth dilution method; settings: H 5996/08, 48 h; method in brief: as §2
[5] = tested on: Staphylococcus epidermidis; test: Antibacterial activity against Staphylococcus epidermidis H 6966/08 after 24 hrs by microbroth dilution method; settings: H 6966/08, 24 h; method in brief: as §1
[6] = tested on: Staphylococcus epidermidis; test: Antibacterial activity against Staphylococcus epidermidis H 6966/08 after 48 hrs by microbroth dilution method; settings: H 6966/08, 48 h; method in brief: as §1
Enterococcus sp. [7] = test: Antibacterial activity against Enterococcus sp. J 14365/08 after 24 hrs by microbroth dilution method; settings: J 14365/08, 24 h; method in brief: as §1
Enterococcus sp. [8] = test: Antibacterial activity against Enterococcus sp. J 14365/08 after 48 hrs by microbroth dilution method; settings: J 14365/08, 48 h; method in brief: as §1
Escherichia coli [9] = test: Antibacterial activity against Escherichia coli CCM 4517 after 24 hrs by microbroth dilution method; settings: CCM 4517, 24 h; method in brief: as §1
Escherichia coli [10] = test: Antibacterial activity against Escherichia coli CCM 4517 after 48 hrs by microbroth dilution method; settings: CCM 4517, 48 h; method in brief: as §1
Klebsiella pneumoniae [11] = test: Antibacterial activity against Klebsiella pneumoniae D 11750/08 after 24 hrs by microbroth dilution method; settings: D 11750/08, 24 h; method in brief: as §1
Klebsiella pneumoniae [12] = test: Antibacterial activity against Klebsiella pneumoniae D 11750/08 after 48 hrs by microbroth dilution method; settings: D 11750/08, 48 h; method in brief: as §1
Klebsiella pneumoniae [13] = test: Antibacterial activity against ESBL-positive Klebsiella pneumoniae J 14368/08 after 24 hrs by microbroth dilution method; settings: J 14368/08, 24 h; method in brief: as §1
Klebsiella pneumoniae [14] = test: Antibacterial activity against ESBL-positive Klebsiella pneumoniae J 14368/08 after 48 hrs by microbroth dilution method; settings: J 14368/08, 48 h; method in brief: as §1
Candida albicans [15] = test: Antifungal activity against Candida albicans ATCC 44859 after 24 hrs by microbroth dilution method; settings: ATCC 44859, 24 h
Candida albicans [16] = test: Antifungal activity against Candida albicans ATCC 44859 after 48 hrs by microbroth dilution method; settings: ATCC 44859, 48 h
Candida tropicalis [17] = test: Antifungal activity against Candida tropicalis 156 after 24 hrs by microbroth dilution method; settings: Candida tropicalis, 156, 24 h
Candida tropicalis [18] = test: Antifungal activity against Candida tropicalis 156 after 48 hrs by microbroth dilution method; settings: Candida tropicalis, 156, 48 h
Pichia kudriavzevii [19] = test: Antifungal activity against Candida krusei E28 after 24 hrs by microbroth dilution method; settings: E28, 24 h
Pichia kudriavzevii [20] = test: Antifungal activity against Candida krusei E28 after 48 hrs by microbroth dilution method; settings: E28, 48 h
Nakaseomyces glabratus [21] = test: Antifungal activity against Candida glabrata 20/I after 24 hrs by microbroth dilution method
Nakaseomyces glabratus [22] = test: Antifungal activity against Candida glabrata 20/I after 48 hrs by microbroth dilution method
Trichosporon asahii [23] = test: Antifungal activity against Trichosporon asahii 1188 after 24 hrs by microbroth dilution method; settings: Trichosporon asahii, 1188, 24 h
Trichosporon asahii [24] = test: Antifungal activity against Trichosporon asahii 1188 after 48 hrs by microbroth dilution method; settings: Trichosporon asahii, 1188, 48 h
Lichtheimia corymbifera [25] = test: Antifungal activity against Absidia corymbifera 272 after 24 hrs by microbroth dilution method; settings: Lichtheimia corymbifera, 272, 24 h
Lichtheimia corymbifera [26] = test: Antifungal activity against Absidia corymbifera 272 after 48 hrs by microbroth dilution method; settings: Lichtheimia corymbifera, 272, 48 h
[27] = tested on: Trichophyton mentagrophytes; test: Antifungal activity against Trichophyton mentagrophytes 445 after 72 hrs by microbroth dilution method; settings: Trichophyton mentagrophytes, 445, 72 h
[28] = tested on: Trichophyton mentagrophytes; test: Antifungal activity against Trichophyton mentagrophytes 445 after 120 hrs by microbroth dilution method; settings: Trichophyton mentagrophytes, 445, 120 h

Row | Compound | MIC (Staphylococcus aureus [1]) | MIC (Staphylococcus aureus [2]) | MIC (Staphylococcus aureus [3]) | MIC (Staphylococcus aureus [4]) | MIC [5] | MIC [6] | MIC (Enterococcus sp. [7]) | MIC (Enterococcus sp. [8]) | MIC (Escherichia coli [9]) | MIC (Escherichia coli [10]) | MIC (Klebsiella pneumoniae [11]) | MIC (Klebsiella pneumoniae [12]) | MIC (Klebsiella pneumoniae [13]) | MIC (Klebsiella pneumoniae [14]) | MIC (Candida albicans [15]) | MIC (Candida albicans [16]) | MIC (Candida tropicalis [17]) | MIC (Candida tropicalis [18]) | MIC (Pichia kudriavzevii [19]) | MIC (Pichia kudriavzevii [20]) | further results
1 | O=C(NC1CCCCC1)Oc1ccc(Cl)cc1C(=O)Nc1ccc(Cl)cc1 | 1.95 µM (≈ 0.794 µg/mL) | 7.81 µM (≈ 3.18 µg/mL) | 3.9 µM (≈ 1.59 µg/mL) | 15.6 µM (≈ 6.36 µg/mL) | 0.98 µM (≈ 0.399 µg/mL) | 0.98 µM (≈ 0.399 µg/mL) | > 125 µM | > 125 µM | > 125 µM | > 125 µM | > 125 µM | > 125 µM | > 125 µM | > 125 µM | > 125 µM | > 125 µM | > 125 µM | > 125 µM | 125 µM (≈ 50.9 µg/mL) | 125 µM (≈ 50.9 µg/mL) | MIC (Nakaseomyces glabratus [21]): > 125 µM; MIC (Nakaseomyces glabratus [22]): > 125 µM; MIC (Trichosporon asahii [23]): 125 µM (≈ 50.9 µg/mL); MIC (Trichosporon asahii [24]): 125 µM (≈ 50.9 µg/mL); MIC (Lichtheimia corymbifera [25]): 125 µM (≈ 50.9 µg/mL); MIC (Lichtheimia corymbifera [26]): 125 µM (≈ 50.9 µg/mL); MIC [27]: 7.81 µM (≈ 3.18 µg/mL); MIC [28]: 7.81 µM (≈ 3.18 µg/mL)
2 | O=C(Nc1ccccc1)Oc1ccc(Cl)cc1C(=O)Nc1ccc(Cl)cc1 | 31.2 µM (≈ 12.5 µg/mL) | 31.2 µM (≈ 12.5 µg/mL) | 31.2 µM (≈ 12.5 µg/mL) | 31.2 µM (≈ 12.5 µg/mL) | 31.2 µM (≈ 12.5 µg/mL) | 31.2 µM (≈ 12.5 µg/mL) | 500 µM (≈ 201 µg/mL) | 500 µM (≈ 201 µg/mL) | 500 µM (≈ 201 µg/mL) | 500 µM (≈ 201 µg/mL) | 500 µM (≈ 201 µg/mL) | 500 µM (≈ 201 µg/mL) | 62.5 µM (≈ 25.1 µg/mL) | 62.5 µM (≈ 25.1 µg/mL) | > 125 µM | > 125 µM | > 125 µM | > 125 µM | 62.5 µM (≈ 25.1 µg/mL) | 62.5 µM (≈ 25.1 µg/mL) | MIC (Nakaseomyces glabratus [21]): > 125 µM; MIC (Nakaseomyces glabratus [22]): > 125 µM; MIC (Trichosporon asahii [23]): 62.5 µM (≈ 25.1 µg/mL); MIC (Trichosporon asahii [24]): 62.5 µM (≈ 25.1 µg/mL); MIC (Lichtheimia corymbifera [25]): > 125 µM; MIC (Lichtheimia corymbifera [26]): > 125 µM; MIC [27]: 1.95 µM (≈ 0.782 µg/mL); MIC [28]: 1.95 µM (≈ 0.782 µg/mL)
3 | O=C(NC12CC3CC(CC(C3)C1)C2)Oc1ccc(Cl)cc1C(=O)Nc1ccc(Cl)cc1 | 3.9 µM (≈ 1.79 µg/mL) | 15.6 µM (≈ 7.18 µg/mL) | 3.9 µM (≈ 1.79 µg/mL) | 31.2 µM (≈ 14.4 µg/mL) | 3.9 µM (≈ 1.79 µg/mL) | 3.9 µM (≈ 1.79 µg/mL) | 250 µM (≈ 115 µg/mL) | 250 µM (≈ 115 µg/mL) | > 250 µM | > 250 µM | > 250 µM | > 250 µM | 62.5 µM (≈ 28.7 µg/mL) | 62.5 µM (≈ 28.7 µg/mL) | > 250 µM | > 250 µM | 250 µM (≈ 115 µg/mL) | 250 µM (≈ 115 µg/mL) | 125 µM (≈ 57.4 µg/mL) | 125 µM (≈ 57.4 µg/mL) | MIC (Nakaseomyces glabratus [21]): > 250 µM; MIC (Nakaseomyces glabratus [22]): > 250 µM; MIC (Trichosporon asahii [23]): 31.2 µM (≈ 14.4 µg/mL); MIC (Trichosporon asahii [24]): 31.2 µM (≈ 14.4 µg/mL); MIC (Lichtheimia corymbifera [25]): > 250 µM; MIC (Lichtheimia corymbifera [26]): > 250 µM; MIC [27]: 3.9 µM (≈ 1.79 µg/mL); MIC [28]: 3.9 µM (≈ 1.79 µg/mL)
4 | O=C(NCCc1ccccc1)Oc1ccc(Cl)cc1C(=O)Nc1ccc(Cl)cc1 | 3.9 µM (≈ 1.67 µg/mL) | 15.6 µM (≈ 6.71 µg/mL) | 3.9 µM (≈ 1.67 µg/mL) | 15.6 µM (≈ 6.71 µg/mL) | 3.9 µM (≈ 1.67 µg/mL) | 15.6 µM (≈ 6.71 µg/mL) | 500 µM (≈ 215 µg/mL) | 500 µM (≈ 215 µg/mL) | 125 µM (≈ 53.7 µg/mL) | 500 µM (≈ 215 µg/mL) | 500 µM (≈ 215 µg/mL) | 500 µM (≈ 215 µg/mL) | 31.2 µM (≈ 13.4 µg/mL) | 31.2 µM (≈ 13.4 µg/mL) | > 500 µM | > 500 µM | > 500 µM | > 500 µM | > 500 µM | > 500 µM | MIC (Nakaseomyces glabratus [21]): > 500 µM; MIC (Nakaseomyces glabratus [22]): > 500 µM; MIC (Trichosporon asahii [23]): > 500 µM; MIC (Trichosporon asahii [24]): > 500 µM; MIC (Lichtheimia corymbifera [25]): > 500 µM; MIC (Lichtheimia corymbifera [26]): > 500 µM; MIC [27]: 1.95 µM (≈ 0.837 µg/mL); MIC [28]: 1.95 µM (≈ 0.837 µg/mL)
5 | O=C(NCc1ccccc1)Oc1ccc(Cl)cc1C(=O)Nc1ccc(Cl)cc1 | 3.9 µM (≈ 1.62 µg/mL) | 15.6 µM (≈ 6.49 µg/mL) | 7.81 µM (≈ 3.24 µg/mL) | 15.6 µM (≈ 6.49 µg/mL) | 3.9 µM (≈ 1.62 µg/mL) | 3.9 µM (≈ 1.62 µg/mL) | > 125 µM | > 125 µM | > 125 µM | > 125 µM | 125 µM (≈ 51.9 µg/mL) | 125 µM (≈ 51.9 µg/mL) | 62.5 µM (≈ 26 µg/mL) | 125 µM (≈ 51.9 µg/mL) | > 125 µM | > 125 µM | > 125 µM | > 125 µM | 62.5 µM (≈ 26 µg/mL) | 62.5 µM (≈ 26 µg/mL) | MIC (Nakaseomyces glabratus [21]): > 125 µM; MIC (Nakaseomyces glabratus [22]): > 125 µM; MIC (Trichosporon asahii [23]): 15.6 µM (≈ 6.49 µg/mL); MIC (Trichosporon asahii [24]): 15.6 µM (≈ 6.49 µg/mL); MIC (Lichtheimia corymbifera [25]): > 125 µM; MIC (Lichtheimia corymbifera [26]): > 125 µM; MIC [27]: 1.95 µM (≈ 0.81 µg/mL); MIC [28]: 1.95 µM (≈ 0.81 µg/mL)
